This test deals with Aβ (AD brain homogenates) (Homo sapiens, UniProt P05067). Kind of test: Competition of PiB against [3H]ACI-Aβ ref on AD brain homogenates. It counts as binding. The procedure, abridged: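 Insoluble AD brain fraction prepared by high-salt, Triton X-100 and sucrose ultracentrifugation steps. Competitor serially diluted from 2000 nM to 0.14 nM against tritiated Aβ reference ligand at 15 nM. Run in 50 mM Tris pH 7.5, 0.9% NaCl, 0.1% BSA for 2 h at RT, in duplicate. Samples vacuum-filtered on GF/C, washed five times with ice-cold Tris, then scintillation-counted.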

These results are taken from publication PMC12552610 (Nature Communications, 2025).

Sequence of Aβ (AD brain homogenates) (P05067 672-713): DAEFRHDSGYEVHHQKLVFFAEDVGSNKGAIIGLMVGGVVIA

As for `CNc1ccc(-c2nc3ccc(O)cc3s2)cc1` [Pittsburg compound B, 2-(4-(Methylamino)phenyl)benzo[d]thiazol-6-ol], the “displacement of Aβ ref cmpd” value was “can be displaced by it”.
